Measured values reported in ChEMBL document CHEMBL4765226, “Identification of a Human Toll-Like Receptor (TLR) 8-Specific Agonist and a Functional Pan-TLR Inhibitor in 2-Aminoimidazoles” (J Med Chem, 2016).
Activity calls are given as the source filed them.

Columns and labels:
Assay type in all cases: cell-based
Toll-like receptor 2 = Toll-like receptor 2 (Homo sapiens, UniProt O60603); assay: Agonist activity at human TLR2 stably expressed in HEK293 cells cotransfected with secreted alkaline phosphatase assessed as induction of NFkappaB activation by quanti-blue SEAP reporter gene based spectrophotometric method
Toll-like receptor 2, sequence (O60603 whole entry): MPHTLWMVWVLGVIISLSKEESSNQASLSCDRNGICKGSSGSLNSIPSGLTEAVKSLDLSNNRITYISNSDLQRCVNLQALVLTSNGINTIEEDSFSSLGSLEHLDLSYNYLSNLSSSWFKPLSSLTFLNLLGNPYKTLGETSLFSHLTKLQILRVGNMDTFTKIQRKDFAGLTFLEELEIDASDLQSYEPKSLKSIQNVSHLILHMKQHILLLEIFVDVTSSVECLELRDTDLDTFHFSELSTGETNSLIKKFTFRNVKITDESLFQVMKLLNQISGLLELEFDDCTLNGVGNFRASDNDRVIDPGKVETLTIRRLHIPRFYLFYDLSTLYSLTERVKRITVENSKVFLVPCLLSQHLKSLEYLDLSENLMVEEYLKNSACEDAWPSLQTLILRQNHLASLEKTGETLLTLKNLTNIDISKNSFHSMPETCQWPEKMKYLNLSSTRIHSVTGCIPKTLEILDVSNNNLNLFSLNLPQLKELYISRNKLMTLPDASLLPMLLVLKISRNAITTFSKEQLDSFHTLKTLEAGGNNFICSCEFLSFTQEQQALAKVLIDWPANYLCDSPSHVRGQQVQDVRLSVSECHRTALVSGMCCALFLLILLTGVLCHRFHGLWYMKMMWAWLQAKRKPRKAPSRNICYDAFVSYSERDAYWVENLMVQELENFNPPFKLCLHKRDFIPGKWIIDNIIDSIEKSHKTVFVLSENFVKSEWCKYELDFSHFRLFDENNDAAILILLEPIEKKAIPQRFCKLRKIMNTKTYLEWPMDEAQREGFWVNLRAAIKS
Outline: (§1)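 HEK293 cells stably co-transfected with the matching human TLR (2, 3, 4, 5, 7, 8 or 9) and NF-κB/AP-1-driven secreted alkaline phosphatase were kept in selection medium. About 10^5 cells/ml were incubated with graded concentrations of stimulus. sAP was read at 620 nm with a chromogen in detection medium. EC50 came from four-parameter logistic fits on quadruplicates.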

[1] = molecular target: Toll-like receptor 3 (Homo sapiens) (UniProt O15455); assay: Agonist activity at human TLR3 stably expressed in HEK293 cells cotransfected with secreted alkaline phosphatase assessed as induction of NFkappaB activation by quanti-blue SEAP reporter gene based spectrophotometric method; outline: as §1
Toll-like receptor 3 (Homo sapiens), sequence (O15455 whole entry): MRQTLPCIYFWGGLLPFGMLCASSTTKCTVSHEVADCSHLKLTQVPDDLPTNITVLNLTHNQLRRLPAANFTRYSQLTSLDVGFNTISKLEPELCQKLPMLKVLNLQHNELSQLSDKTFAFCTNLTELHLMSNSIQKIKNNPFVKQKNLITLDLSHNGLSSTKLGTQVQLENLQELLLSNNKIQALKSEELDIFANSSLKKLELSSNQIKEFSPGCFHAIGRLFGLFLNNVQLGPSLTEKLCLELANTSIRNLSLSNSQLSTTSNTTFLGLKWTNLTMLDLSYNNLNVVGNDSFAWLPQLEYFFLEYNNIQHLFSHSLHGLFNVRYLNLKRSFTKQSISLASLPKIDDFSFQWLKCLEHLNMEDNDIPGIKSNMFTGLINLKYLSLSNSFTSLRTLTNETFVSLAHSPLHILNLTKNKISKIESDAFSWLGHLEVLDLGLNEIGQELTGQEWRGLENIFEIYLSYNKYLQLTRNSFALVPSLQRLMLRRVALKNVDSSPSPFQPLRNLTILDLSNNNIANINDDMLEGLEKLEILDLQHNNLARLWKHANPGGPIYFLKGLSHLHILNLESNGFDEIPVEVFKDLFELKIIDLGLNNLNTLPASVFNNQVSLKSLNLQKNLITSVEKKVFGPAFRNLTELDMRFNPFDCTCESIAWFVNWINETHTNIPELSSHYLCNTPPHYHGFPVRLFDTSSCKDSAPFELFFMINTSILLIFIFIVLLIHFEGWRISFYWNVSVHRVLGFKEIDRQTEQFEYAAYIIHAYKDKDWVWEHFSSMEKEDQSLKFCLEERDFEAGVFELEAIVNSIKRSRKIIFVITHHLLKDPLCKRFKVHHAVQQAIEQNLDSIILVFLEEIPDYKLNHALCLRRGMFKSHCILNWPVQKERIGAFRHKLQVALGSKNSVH

[2] = molecular target: T1, Toll-like receptor 7 (Homo sapiens) (UniProt Q9NYK1); assay: Agonist activity at human TLR7 stably expressed in HEK293 cells cotransfected with secreted alkaline phosphatase assessed as induction of NFkappaB activation by quanti-blue SEAP reporter gene based spectrophotometric method; outline: as §1
T1 sequence (whole entry): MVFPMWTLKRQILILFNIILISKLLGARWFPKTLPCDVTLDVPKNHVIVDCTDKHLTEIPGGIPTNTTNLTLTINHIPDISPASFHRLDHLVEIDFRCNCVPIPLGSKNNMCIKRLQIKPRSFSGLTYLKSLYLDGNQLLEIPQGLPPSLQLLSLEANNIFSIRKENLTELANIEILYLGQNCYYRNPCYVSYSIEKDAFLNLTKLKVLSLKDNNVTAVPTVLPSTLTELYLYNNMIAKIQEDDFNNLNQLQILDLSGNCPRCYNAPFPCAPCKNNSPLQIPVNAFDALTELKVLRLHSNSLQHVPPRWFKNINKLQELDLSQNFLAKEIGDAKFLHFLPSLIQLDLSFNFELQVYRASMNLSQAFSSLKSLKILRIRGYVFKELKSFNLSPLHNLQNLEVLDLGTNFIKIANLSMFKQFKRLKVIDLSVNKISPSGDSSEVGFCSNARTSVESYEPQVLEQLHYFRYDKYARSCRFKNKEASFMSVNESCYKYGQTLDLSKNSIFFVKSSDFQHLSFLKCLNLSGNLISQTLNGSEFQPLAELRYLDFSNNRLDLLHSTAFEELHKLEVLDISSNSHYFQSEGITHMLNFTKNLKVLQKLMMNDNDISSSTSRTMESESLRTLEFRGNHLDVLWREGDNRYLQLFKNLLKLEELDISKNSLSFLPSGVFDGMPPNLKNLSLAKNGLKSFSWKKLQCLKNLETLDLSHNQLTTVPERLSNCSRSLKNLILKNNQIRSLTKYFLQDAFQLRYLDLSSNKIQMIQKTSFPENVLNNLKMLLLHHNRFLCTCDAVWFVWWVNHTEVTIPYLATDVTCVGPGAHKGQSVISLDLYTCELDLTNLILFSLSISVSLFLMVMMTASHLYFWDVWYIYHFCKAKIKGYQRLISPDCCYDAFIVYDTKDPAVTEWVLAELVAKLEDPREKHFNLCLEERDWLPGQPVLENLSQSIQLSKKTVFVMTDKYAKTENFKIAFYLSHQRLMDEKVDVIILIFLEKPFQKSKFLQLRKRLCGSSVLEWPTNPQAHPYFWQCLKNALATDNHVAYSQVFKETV

Measured: Activity

CCCCCn1cc(-c2ccccc2C)nc1N
inactive: all assays above

CCCCCn1cc(-c2ccc(OC)cc2)nc1N
inactive: all assays above

CCCCCn1cc(Cc2ccccc2)nc1N
inactive: all assays above

CCCCCn1cc(-c2ccccc2Cl)nc1N
inactive: all assays above

CCCCCn1cc(-c2cccc(OC)c2)nc1N
inactive: all assays above

CCCCCn1cc(-c2ccccc2CO)nc1N
inactive: all assays above

CCCCCn1cc(-c2cccc(C)c2)nc1N
inactive: all assays above

CCCCCn1c(-c2ccccc2)cnc1N.Cl
inactive: all assays above

CCCCCn1cc(-c2cc(C)ccc2C)nc1N
inactive: all assays above

CCCCCn1cc(-c2cccc(C)c2C)nc1N
inactive: all assays above

CCCCCn1cc(-c2ccccc2CC)nc1N
inactive: all assays above

CCCCCn1c(N)nc(-c2ccccc2)c1-c1ccccc1
inactive: all assays above

CCCCCn1cc(CCc2ccccc2)nc1N
inactive: all assays above

CCCCCn1cc(-c2ccccc2F)nc1N
inactive: all assays above

CCCCCn1cc(-c2ccc(N)cc2)nc1N
inactive: all assays above

CCCCCn1cc(-c2cccc(C)c2OC)nc1N
inactive: all assays above

CCCCCn1cc(-c2ccc(C)cc2)nc1N
inactive: all assays above

CCCCCn1cc(-c2cccc3ccccc23)nc1N
inactive: all assays above

CCCCCn1cc(-c2ccc(C(N)=O)cc2)nc1N
inactive: all assays above

CCCCCn1cc(-c2ccc(C)cc2C)nc1N
inactive: all assays above

CCCCCn1cc(-c2cccc(OC)c2OC)nc1N
inactive: all assays above

CCCCCn1cc(-c2ccc(C(F)(F)F)cc2)nc1N
inactive: all assays above

CCCCCn1cc(-c2ccccc2OC)nc1N
inactive: all assays above

CCCCCn1cc(-c2c(C)cccc2C)nc1N
inactive: all assays above

CCCCCn1cc(-c2cccc(Cl)c2)nc1N
inactive: all assays above

CCCCCn1cc(-c2ccccc2OCc2ccccc2)nc1N.Cl
inactive: all assays above

CCCCCn1cc(-c2cccc(C(F)(F)F)c2)nc1N
inactive: all assays above

CCCCCn1cc(-c2ccc(OC)cc2C)nc1N
inactive: all assays above

CCCCCn1cc(-c2cccc(F)c2)nc1N
inactive: all assays above

CCCCCn1cc(-c2c(C)noc2C)nc1N
inactive: all assays above

CCCCCn1cc(-c2ccc3ccccc3c2)nc1N
inactive: all assays above

CCCCCn1cc(-c2ccccc2C(=O)OC)nc1N
inactive: all assays above

CCCCCn1cc(-c2cccnc2)nc1N
inactive: all assays above

CCCCCn1cc(-c2ccc(F)cc2C)nc1N
inactive: all assays above

CCCCCn1cc(-c2ccc(-c3ccccc3)cc2)nc1N
inactive: all assays above

CCCCCn1ccnc1N
inactive: all assays above

CCCCCn1cc(-c2ccccc2C(F)(F)F)nc1N
inactive: all assays above

CCCCCn1cc(-c2ccc(Cl)cc2)nc1N
inactive: all assays above

CCCCCn1cc(-c2ccc(C(=O)OC)cc2)nc1N
inactive: all assays above

CCCCCn1cc(-c2cc(OC)c(OC)c(OC)c2)nc1N
inactive: all assays above

CCCCCn1cc(-c2ccccc2O)nc1N
inactive: all assays above
